Assays:
J89 cells = assay: MTT cytotoxicity/proliferation assay in J89 cells; assay type: cell-based; details: 24 h, at concentrations used to induce LTR expression
Outline: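 Cells were washed in PBS and incubated 24 h across a range of inhibitor concentrations, then assayed with an MTT proliferation kit. Percent proliferating cells was calculated relative to cells in drug-free medium. Run in triplicate.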

[1] = tested on: latent HIV in resting CD4+ T cells; assay type: cell-based, HIV-1; details: resting CD4+ T cells of aviremic patients on ART, 24 h exposure, compared to PHA
Outline: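 Resting CD4+ T cells came from leukapheresis by negative selection, from patients with plasma RNA <50 copies/ml. Cells were plated at 2.5, 0.5 or 0.1 million per well and exposed to drug for 24 h. PHA comparator: 1 µg/ml PHA-L, five-fold irradiated allogeneic PBMCs and 20 U/ml IL-2. Cells were then washed and co-cultured with CD8-depleted PBMC. p24 ELISA was read on days 15 and 19, and IUPM derived by maximum likelihood.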

HDACs = details: HDAC isoforms inhibited; cited from earlier work
HIV LTR in J89 cells = assay: LTR-driven GFP expression in J89 cells by flow cytometry; assay type: cell-based; details: overnight incubation with HDACi
Outline: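 Latently infected Jurkat line carrying EGFP as a reporter of Tat-driven HIV LTR expression, grown in RPMI 1640 with 10% FBS at 37°C, 5% CO2. Cells were PBS-washed, exposed overnight to inhibitor, then fixed in PBS with 2% paraformaldehyde. Live cells were gated, with two-parameter analysis to separate GFP from background. From 10 000 events, %GFP+ was reported as mean ± SE of three independent experiments.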

[2] = tested on: latent HIV in resting CD4+ T cells; details: cited from earlier work

Question: For `CCC(=O)CCCCC[C@@H]1NC(=O)[C@H]2CCCCN2C(=O)[C@H]([C@@H](C)CC)NC(=O)[C@H](Cc2cn(OC)c3ccccc23)NC1=O` [Apicidin, apicidin], which “cell proliferation (MTT)” value (J89 cells) is on record?
Answer: Its value is “slightly antiproliferative”.

Question: And the “induction of virus outgrowth (recovery of replication-competent HIV)” value [1]?
Answer: The value was “suboptimal”.

Question: And the Selectivity (HDACs)?
Answer: Its Selectivity is “HDAC1, 2, 3”.

Question: And the “LTR activation (LTR-driven GFP expression)” value (HIV LTR in J89 cells)?
Answer: The value was “induced LTR activation”.

Question: Which “viral outgrowth from resting CD4+ T cells of aviremic HIV-infected individuals on ART” value [2] does the source give for `O=C(CCCCCCC(=O)Nc1ccccc1)NO` [SAHA, suberoylanilide hydroxamic acid] here?
Answer: Its value is “induce viral outgrowth”.

Question: Which “cell proliferation (MTT)” value (J89 cells) does the source give for `CCCC(CCC)C(=O)O` [VPA, valproic acid] here?
Answer: Its value is “did not perturb cell proliferation”.

Question: And the “viral outgrowth from resting CD4+ T cells of aviremic HIV-infected individuals on ART” value [2]?
Answer: The value was “induce viral outgrowth”.

Question: What about the “induction of virus outgrowth (recovery of replication-competent HIV)” value [1] of the same molecule?
Answer: Its value is “effective at inducing virus”.

Question: What about the “LTR activation (LTR-driven GFP expression)” value (HIV LTR in J89 cells) of the same molecule?
Answer: Its value is “effectively induced LTR expression”.

From paper PMC3809117 (AIDS (London, England), 2009)
